Results on 5 compounds are retold here after ChEMBL document CHEMBL5214995, “Orally Bioavailable Quinoxaline Inhibitors of 15-Prostaglandin Dehydrogenase (15-PGDH) Promote Tissue Repair and Regeneration” (J Med Chem, 2022).

Data set [1] can be described thus: Aqueous solubility of the compound under shaking condition by LC-MS/MS analysis. Type of data set: physicochemical. Particulars: buffer.
Data set [2] can be described thus: Cmax in CD-1 mouse at 10 mg/kg,ip measured upto 1440 mins by LC-MS/MS analysis. Type of data set: ADME, organism-based. Also noted: time < 1440 min, dose 10 mg/kg, route ip. Conditions: in vivo. The essentials:
(§1)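 Female CD1 mice were given a single 10 mg/kg IP dose. […] Plasma was extracted with methanol/0.15% formic acid containing N-benzylbenzamide internal standard and analysed by LC-MS/MS against spiked blank-plasma standards. Cmax and AUC were derived by noncompartmental analysis.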

A short description of data set [3]: AUC in CD-1 mouse at 10 mg/kg,ip measured upto 1440 mins by LC-MS/MS analysis. Also noted: time < 1440 min, dose 10 mg/kg, route ip. In kind it is ADME, organism-based. Conditions: in vivo; for AUC: mouse, 24 h. In outline:
as §1

In data set [4] the test system is Colon. The data set can be described thus: In vivo activation of PGE2 in C57BL/6J mouse colon tissue assessed as increase in PGE2 level at 5 mg/kg,ip measured after 3 hrs by ELISA. Type of data set: functional, organism-based. The essentials: (§2)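 Female C57bl/6J mice aged 8-9 weeks were dosed IP and euthanised 3 h later. Colon and lung were rinsed in ice-cold PBS with indomethacin (5.6 µg/ml), snap-frozen, pulverised, homogenised in cold PBS/indomethacin, sonicated on ice and centrifuged. PGE2 in the supernatant was measured by ELISA in triplicate and normalised to BCA protein as ng PGE2/mg protein.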
In general terms: An ELISA detects its analyte on a solid surface through an enzyme-linked reagent.

Data set [5] relates to Lung. Nature of the data set: In vivo activation of PGE2 in C57BL/6J mouse lung tissue assessed as increase in PGE2 level at 5 mg/kg,ip measured after 3 hrs by ELISA. In kind it is functional, organism-based. In outline: as §2
A short description of data set [6]: Cmax in CD-1 mouse at 10 mg/kg,po measured upto 1440 mins by LC-MS/MS analysis. Also noted: dose 10 mg/kg, time < 1440 min, route po. Particulars: in vivo, 24 h. In kind it is ADME, organism-based. The essentials:
(§3)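 Female CD1 mice received a single 10 mg/kg PO or 5 mg/kg IV dose in 10% DMSO, 25% PEG400, 1% Tween-80 and 64% D5W (pH 7.4). Groups of three were killed at 0–1440 min, with blood taken by cardiac puncture into ACD. Plasma was extracted into methanol with formic acid and internal standard, and drug was quantified by LC-MS/MS against spiked blank-plasma standards. Cmax and AUC came from noncompartmental analysis.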

A short description of data set [7]: AUC in CD-1 mouse at 10 mg/kg,po measured upto 1440 mins by LC-MS/MS analysis. Conditions: in vivo, 24 h. Also noted: time < 1440 min, dose 10 mg/kg, route po. In kind it is ADME, organism-based. The essentials: as §3
The nature of data set [8]: Oral bioavailability in CD-1 mouse at 10 mg/kg measured upto 1440 mins by LC-MS/MS analysis. In kind it is ADME, organism-based. Conditions: in vivo, 24 h. In outline: as §3
Data set [9] is described as follows: Cmax in CD-1 mouse at 5 mg/kg,iv measured upto 1440 mins by LC-MS/MS analysis. In kind it is ADME, organism-based. Also noted: dose 5 mg/kg, time < 1440 min, route iv. Conditions: in vivo, 24 h. The essentials:
as §3

Data set [10] in a line: AUC in CD-1 mouse at 5 mg/kg,iv measured upto 1440 mins by LC-MS/MS analysis. Type of data set: ADME, organism-based. Also noted: dose 5 mg/kg, time < 1440 min, route iv. Particulars: in vivo, 24 h. In outline: as §3
The subject of data set [11] is Colon. Nature of the data set: In vivo activation of PGE2 in C57BL/6J mouse colon tissue assessed as increase in PGE2 level at 2.5 mg/kg,ip measured after 3 hrs by ELISA. In kind it is functional, organism-based. The essentials: as §2
The subject of data set [12] is Lung. Nature of the data set: In vivo activation of PGE2 in C57BL/6J mouse lung tissue assessed as increase in PGE2 level at 2.5 mg/kg,ip measured after 3 hrs by ELISA. Type of data set: functional, organism-based. In outline: as §2
The subject of data set [13] is Mus musculus. The data set can be described thus: Protection against DSS-induced acute ulcerative colitis in […] mouse assessed as increase in body weight at 40 mg/kg,po measured upto 12 days of administration. Conditions: time <= 12.0 day. Type of data set: functional, organism-based.
The test system of data set [14] is Mus musculus. Nature of the data set: Protection against DSS-induced acute ulcerative colitis in […] mouse assessed as increase in body weight at 10 mg/kg,ip measured from 7 to 12 days of administration. In kind it is functional, organism-based. Particulars: time 7-12 day.
Data set [15] concerns Mus musculus. Nature of the data set: Protection against DSS-induced acute ulcerative colitis in […] mouse assessed as increase in colon length at 40 mg/kg,po measured after 12 days of administration. In kind it is functional, organism-based. Conditions: time 12.0 day.
Data set [16] concerns Mus musculus. Nature of the data set: Protection against DSS-induced acute ulcerative colitis in […] mouse assessed as increase in colon length at 10 mg/kg,ip measured from 8 to 12 days of administration. Particulars: time 8-12 day. In kind it is functional, organism-based.
In data set [17] the test system is Mus musculus. Nature of the data set: Protection against DSS-induced acute ulcerative colitis in […] mouse assessed as decrease in cryptitis score at 40 mg/kg,po measured after 12 days of administration. Type of data set: functional, organism-based. Particulars: time 12.0 day.
Data set [18] deals with Mus musculus. The data set can be described thus: Protection against DSS-induced acute ulcerative colitis in […] mouse assessed as decrease in cryptitis score at 10 mg/kg,ip measured after 12 days of administration. Particulars: time 12.0 day. Type of data set: functional, organism-based.
The subject of data set [19] is Mus musculus. The data set can be described thus: […] activity against bone marrow transplanted mouse model assessed as increase in total WBC repopulation at 10 mg/kg,ip bid measured by flow cytometry after 15 days post-transplant recovery period. In kind it is functional, organism-based. Conditions: time 15.0 day. (Flow cytometry measures light scatter and fluorescence of single cells or particles in a stream.)

The test system of data set [20] is Mus musculus. The data set can be described thus: […] activity against bone marrow transplanted mouse model assessed as increase in RBC repopulation at 10 mg/kg,ip bid measured by flow cytometry after 15 days post-transplant recovery period. Type of data set: functional, organism-based. Conditions: Erythrocyte, time 15.0 day.
Data set [21] is described as follows: Apparent permeability of the compound from apical to basolateral side in human Caco-2 cells measured upto 120 mins by LC-MS/MS analysis. In kind it is ADME, cell-based. Particulars: caco-2, 2 h. In outline: (§4)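 Caco-2 cells were grown three weeks on 12-well Transwells in DMEM with 20% FBS and supplements, then washed in HBSS with Ca/Mg and 0.5% FBS. Monolayers were used only if TEER exceeded 800 Ωcm², and TEER was rechecked after the assay.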
(Caco-2 monolayers are a common model of the intestinal barrier.)

A short description of data set [22]: Apparent permeability of the compound from basolateral to apical side in human Caco-2 cells measured upto 120 mins by LC-MS/MS analysis. Conditions: caco-2, 2 h. In kind it is ADME, cell-based. In outline: as §4
Data set [23] has as its system Colon. Nature of the data set: animal or person. Particulars: Mus musculus, C57BL/6J, po, 0.5 h, read-out: INH.
Data set [24] relates to Colon. Nature of the data set: animal or person. Particulars: Mus musculus, C57BL/6J, po, 1.5 h, read-out: INH.

In brackets after ≈: the same amount, converted by molar mass. Activity calls are given as the source filed them. The rule behind the calls is not given here. A value given as a limit tells only on which side of the number the result lay.

`O=C(c1ccc2ncc(-c3ccc4cnccc4c3)nc2c1)N1CCCCC1` came in with a thermodynamic solubility in [1] of 14 µg/mL (≈ 38 µM).
In the case of `O=C(c1ccc2ncc(-c3ccc4c(=O)[nH]ccc4c3)nc2c1)N1CCCCC1`, in data set [1], the thermodynamic solubility was 4 µg/mL (≈ 10.4 µM). Also, the highest concentration (Cmax) in data set [2] (mouse, 24 h) stood at 7400 ng/mL. Besides, the area under the curve (AUC) in data set [3] turned out to be 270 µg·min/mL.
With `Cl.Nc1ncc(-c2cnc3ccc(C(=O)N4CCCCC4)cc3n2)cc1Cl`, in [2] (CD-1, mouse, read-out: Cmax), the Cmax came out at 3000 ng/mL. The same compound had an area under the curve (AUC) at 24 h in data set [3] (CD-1, mouse) of 2870 ng·h/mL. Also, the result with Colon [4] and in the data set on Lung [5] was Active.
As to `Cn1ccc2cc(-c3cnc4ccc(C(=O)N5CCCCC5)cc4n3)ccc2c1=O`, in [1], the solubility (thermodynamic) was 56 µg/mL (≈ 141 µM). For the same compound, the Cmax in data set [2] (mouse, 24 h) came to 6400 ng/mL; in data set [6], 950 ng/mL; in data set [9] it was 3000 ng/mL. The AUC in data set [3] is 517 µg·min/mL; in [7], 256 µg·min/mL; in data set [10], 205 µg·min/mL. This compound also came in with a F in data set [8] of 63%. In addition, the outcome with Colon [4], with Lung [5], with Colon [11], in the data set with Lung [12], in the data set on Mus musculus [13] and in the data set with Mus musculus [14] was Active. The result with Mus musculus [15], in the data set on Mus musculus [16], in the data set with Mus musculus [17], in the data set with Mus musculus [18], in the data set with Mus musculus [19] and in the data set with Mus musculus [20] was Active. The Papp is 45 10^-6 cm/s in data set [21] and 34 10^-6 cm/s in [22]. The inhibition in vivo at 20 mg/kg was more than 90% in the data set on Colon [23] and more than 80% in the data set on Colon [24].
Regarding `O=C(c1ccc2ncc(-c3ccc4ncccc4c3)nc2c1)N1CCCCC1`, in data set [1], the thermodynamic solubility was 55 µg/mL (≈ 149 µM).

What is called solubility (thermodynamic) is the concentration in solution at equilibrium with solid. One may read the Cmax as the highest concentration seen after dosing. For orientation: AUC means concentration integrated over time. Read a high AUC as high exposure.
